Source: publication PMC9939367 (Acta Pharmaceutica Sinica. B, 2022)
Where “and” joins values, the source holds several entries; their conditions need not be identical. Identical values can stand only once.

Experiments:
human MOR [1] = molecular target: T1, human MOR (Homo sapiens, UniProt P35372); format: cell-based
human MOR [2] = molecular target: T1, human MOR; format: cell-based; remark: listed apart in the source
S1R (σ1R) = S1R (σ1R) (Cavia porcellus, UniProt Q60492); assay: [3H]; format: binding; conditions: guinea pig brain membranes, 1 mmol/L DPH
Chain of S1R (σ1R) (Q60492 whole entry): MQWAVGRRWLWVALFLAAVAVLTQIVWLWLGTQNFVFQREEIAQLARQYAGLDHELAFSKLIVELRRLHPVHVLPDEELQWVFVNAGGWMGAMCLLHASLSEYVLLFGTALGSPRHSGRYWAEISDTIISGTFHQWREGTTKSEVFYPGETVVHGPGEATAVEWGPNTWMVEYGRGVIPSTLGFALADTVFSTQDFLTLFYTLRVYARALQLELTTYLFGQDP

male Wistar rats [3] = assay: Paw pressure test; format: in vivo, rat; conditions: for maximal efficacy, paw pressure: single i.p.
male Wistar rats [4] = assay: Tail-flick test; format: in vivo, rat; conditions: for maximal effect, tail flick: single i.p.
male Wistar rats [5] = assay: Carrageenan-induced acute inflammatory pain, mechanical allodynia; format: in vivo, rat; conditions: for maximal effect, carrageenan mechanical allodynia: single i.p., ipsilateral paw
male Wistar rats [6] = assay: MIA-induced osteoarthritis pain, acute treatment, mechanical allodynia; format: in vivo, rat; conditions: for maximal effect, MIA mechanical allodynia: single i.p., ipsilateral paw
male Wistar rats [7] = assay: Spared nerve injury; format: in vivo, rat; conditions: for maximal effect, SNI mechanical allodynia: single i.p., ipsilateral paw
male Wistar rats [8] = format: in vivo, rat; conditions: 3 mg/kg i.p.
Method in brief: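 Male Wistar rats received i.p. vehicle (0.5% hydroxypropyl methylcellulose) or test compound, dose groups n = 7–10. The read-out 20 min after dosing was paw-pressure PPT, tail-flick TFL, or von Frey PWT in carrageenan-, MIA- and SNI-induced pain models. Dose–response curves were fitted to a four-parameter logistic (variable slope) by least-squares non-linear fitting. Efficacy at 3 mg/kg i.p. was calculated from each model's curve.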

male Wistar rats [9] = assay: Intestinal transit inhibition; format: in vivo, rat
male Wistar rats [10] = assay: Whole body plethysmography; format: in vivo, rat
[11] = Plasma and brain pharmacokinetics, 3 mg/kg i.p. single dose; format: in vivo; conditions: rat
Method in brief: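 Male Wistar rats got a single 3 mg/kg i.p. dose: 48 rats, 8 sampling points, 6 per point. Blood went into heparinized tubes and was centrifuged 4 °C, 3700 × g, 10 min. Brains were homogenized in DPBS (1:5 w/w). After acetonitrile protein precipitation, LC–MS/MS quantified drug (LOQ 1 ng/mL plasma, 2 ng/g brain). AUC, Cmax, Tmax and t1/2 came from non-compartmental analysis. Brain-to-plasma ratio = AUC brain/AUC plasma.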

[12] = Plasma levels in the MIA study, repeated b.i.d. s.c. dosing; format: in vivo, rat
Method in brief: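 MIA-injected male Wistar rats (n = 5/group) received 0.5, 1.5 or 3 mg/kg s.c. b.i.d. for 28 days, starting 14 days post-MIA. Caudal-vein blood was drawn on Day 1 (first dose) and Day 28 (last dose), 35–40 min post-dose, right after von Frey testing. Samples went into K2-EDTA tubes and were spun 4 °C, 3700 × g, 10 min. Acetonitrile precipitation preceded LC–MS/MS (LOQ 1 ng/mL). Values are mean ± SEM.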

[13] = Plasma pharmacokinetics in ferrets, single i.p. dose; format: in vivo, ferret
Method in brief: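 Male ferrets received a single i.p. dose of 0.5 or 1 mg/kg. Serial blood was drawn via carotid catheter at predose, 5, 15, 30 min and 1, 2, 4, 7, 24 h. Samples went into heparinized tubes and were spun 4 °C, 3700 × g, 10 min. Plasma was acetonitrile-precipitated and measured by LC–MS/MS (LOQ 1 ng/mL). AUC and Cmax came from non-compartmental analysis.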

MOR = MOR (Rattus norvegicus, UniProt P33535); assay: Brain MOR occupancy, ex vivo autoradiography with [3H]-DAMGO; format: in vivo; conditions: ip, read-out: MOR occupancy, average, 3 mg/kg i.p.
Chain of MOR (P33535 whole entry): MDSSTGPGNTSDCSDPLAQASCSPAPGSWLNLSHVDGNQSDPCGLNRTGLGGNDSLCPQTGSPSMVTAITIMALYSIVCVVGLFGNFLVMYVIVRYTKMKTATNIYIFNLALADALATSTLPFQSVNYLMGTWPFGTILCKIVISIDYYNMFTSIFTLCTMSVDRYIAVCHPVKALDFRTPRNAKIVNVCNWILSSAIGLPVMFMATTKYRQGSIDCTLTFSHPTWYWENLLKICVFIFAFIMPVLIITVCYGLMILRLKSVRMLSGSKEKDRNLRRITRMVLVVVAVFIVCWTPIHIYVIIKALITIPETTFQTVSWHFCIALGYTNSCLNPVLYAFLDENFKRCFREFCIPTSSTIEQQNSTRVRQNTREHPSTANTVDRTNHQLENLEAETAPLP

human MOR [14] = conditions: read-out: In vitro binding affinity (Ki), MOR; cited from earlier work
human S1R = conditions: read-out: In vitro binding affinity (Ki), S1R; cited from earlier work
[15] = more than 180 targets; cited from earlier work
mice = conditions: repeated b.i.d. administration for 10 days in mice; cited from earlier work
[16] = system: male ferrets (Mustela putorius furo); assay: Proemetic response in ferrets; conditions: for emetic response (retching and vomiting, words) / nausea-like global score: 4 h observation
S1R = S1R (Rattus norvegicus, UniProt Q9R0C9); assay: Brain S1R occupancy, ex vivo autoradiography with [3H]-; format: in vivo; conditions: morphine 10 mg/kg, oxycodone 3 mg/kg i.p., 30 min
Chain of S1R (Q9R0C9 whole entry): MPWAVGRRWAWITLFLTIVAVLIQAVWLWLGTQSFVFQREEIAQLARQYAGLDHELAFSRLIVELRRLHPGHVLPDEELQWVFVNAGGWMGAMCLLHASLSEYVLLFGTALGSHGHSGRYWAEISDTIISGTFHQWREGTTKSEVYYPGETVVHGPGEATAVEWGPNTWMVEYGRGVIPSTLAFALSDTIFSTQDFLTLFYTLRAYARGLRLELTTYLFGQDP

T1 sequence (P35372 whole entry): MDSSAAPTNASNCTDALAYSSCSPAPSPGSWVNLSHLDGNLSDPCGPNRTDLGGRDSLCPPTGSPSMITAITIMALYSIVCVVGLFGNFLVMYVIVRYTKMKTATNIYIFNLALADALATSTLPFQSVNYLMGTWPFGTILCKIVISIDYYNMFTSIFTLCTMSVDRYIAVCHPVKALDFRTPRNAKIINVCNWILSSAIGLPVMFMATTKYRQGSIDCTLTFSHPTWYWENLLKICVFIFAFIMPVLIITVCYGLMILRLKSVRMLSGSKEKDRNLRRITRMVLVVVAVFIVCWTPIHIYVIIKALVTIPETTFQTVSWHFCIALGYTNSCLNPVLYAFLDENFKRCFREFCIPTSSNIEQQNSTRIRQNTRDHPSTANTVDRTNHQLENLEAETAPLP

SMILES: CCN1CC2(CCN(CCc3cc(F)ccc3F)CC2)O[C@H](C)C1=O [WLB-73502, (R)-9-(2,5-difluorophenethyl)-4-ethyl-2-methyl-1-oxa-4,9-diazaspiro[5.5]undecan-3-one]
- cAMP lgτ (operational efficacy, G-protein pathway) (human MOR [1]): 1.58
- effect on β-arrestin-2 recruitment (human MOR [2]): no effect
- Ki without DPH/Ki with DPH (S1R (σ1R)): 0.9
- potency relative to morphine, paw pressure (male Wistar rats [3]; more potent than morphine): ~4 fold and 3 fold
- maximal efficacy, paw pressure (male Wistar rats [3]): ≥ 80%
- potency relative to morphine, tail flick (male Wistar rats [4]; more potent than morphine): ~4 fold
- maximal effect, tail flick (male Wistar rats [4]): ≥ 95%
- potency relative to morphine, carrageenan (male Wistar rats [5]; more potent than morphine): 2 fold
- maximal effect, carrageenan mechanical allodynia (male Wistar rats [5]): ≥ 80%
- potency relative to morphine, MIA (male Wistar rats [6]; more potent than morphine): 2 fold
- maximal effect, MIA mechanical allodynia (male Wistar rats [6]): ≥ 95%
- potency relative to morphine, SNI (male Wistar rats [7]; more potent than morphine): 8 fold
- potency relative to oxycodone, SNI (male Wistar rats [7]; more potent than oxycodone): 3 fold
- maximal effect, SNI mechanical allodynia (male Wistar rats [7]): 91.2 ± 5.9%
- Antinociceptive efficacy, average of the pain models (male Wistar rats [8]): 75%
- intestinal transit inhibition (male Wistar rats [9]; 2.5 mg/kg i.p.): did not significantly inhibit
- intestinal transit inhibition (male Wistar rats [9]; 5 mg/kg i.p.): did not significantly inhibit
- intestinal transit inhibition (male Wistar rats [9]; 10 mg/kg i.p.): 19%
- intestinal transit inhibition (male Wistar rats [9]; 20 mg/kg i.p.): 59%
- minute volume (MV) inhibition (male Wistar rats [10]; 1.25 mg/kg i.p.): did not significantly change MV
- minute volume (MV) inhibition (male Wistar rats [10]; 5 mg/kg i.p.): did not significantly change MV
- minute volume (MV) inhibition (male Wistar rats [10]; 10 mg/kg i.p.): ~30%
- minute volume (MV) inhibition (male Wistar rats [10]; 20 mg/kg i.p.): ~30%
- Brain-to-plasma ratio (AUC brain/AUC plasma) ([11]; 3 mg/kg i.p.): 2.57
- Cmax ([11]; Wistar, brain, ip, 3 mg/kg): 982 ± 191 ng/g
- Tmax ([11]; Wistar, brain, ip, 3 mg/kg, 3 mg/kg i.p.): 4.8 min
- half-life ([11]; Wistar, brain, ip, 3 mg/kg, t1/2, brain, 3 mg/kg i.p.): 20.4 min
- AUC(0-inf) ([11]; Wistar, plasma, ip, 3 mg/kg): 136 ± 15 ng·h/mL
- Cmax ([11]; Wistar, plasma, ip, 3 mg/kg): 441 ± 73 ng/mL
- Tmax ([11]; Wistar, plasma, ip, 3 mg/kg, 3 mg/kg i.p.): 4.8 min
- Tmax ([11]; Wistar, plasma, ip, 3 mg/kg, 3 mg/kg i.p., first sampling time): 5 min
- AUC0–∞ ([11]; brain, 3 mg/kg i.p.): 350 ± 40 (ng·h/g)
- Plasma concentration ([12]; 0.5 mg/kg s.c. b.i.d., Day 28, 35–40 min after administration): 82 ± 3.2 ng/mL
- Plasma concentration ([12]; 0.5 mg/kg s.c., Day 1, 35–40 min after administration): 47.3 ± 3.8 ng/mL
- Plasma concentration ([12]; 1.5 mg/kg s.c. b.i.d., Day 28, 35–40 min after administration): 283.7 ± 10.4 ng/mL
- Plasma concentration ([12]; 1.5 mg/kg s.c., Day 1, 35–40 min after administration): 174.9 ± 7.4 ng/mL
- Plasma concentration ([12]; 3 mg/kg s.c. b.i.d., Day 28, 35–40 min after administration): 550.6 ± 33.8 ng/mL
- Plasma concentration ([12]; 3 mg/kg s.c., Day 1, 35–40 min after administration): 361 ± 24.7 ng/mL
- AUC(0-inf) ([13]; ferret, plasma, ip, 1 mg/kg): 2460 ± 625 ng·h/mL
- Cmax ([13]; ferret, plasma, ip, 1 mg/kg): 620 ± 98 ng/mL
- AUC in ferrets at 1 mg/kg relative to rats at 3 mg/kg ([13]; higher in ferrets): 18 fold
- receptor occupancy at 3 mg/kg (MOR): 50%
- Ki (human MOR [14]): 64 nM
- Ki (human S1R): 118 nM
- selectivity against target panel [15]: selective
- naloxone-precipitated withdrawal signs (mice): not detected
- emetic response (retching and vomiting, words) ([16]; 0.5 mg/kg i.p.): did not induce any emetic response
- nausea-like global score ([16]; 0.5 mg/kg i.p.): ~2
- emetic response (retching and vomiting, words) ([16]; 1 mg/kg i.p.): did not induce any emetic response
- nausea-like global score ([16]; 1 mg/kg i.p.): ~4

SMILES: COc1ccc2c(c1)[C@]13CCCC[C@@H]1[C@H](C2)N(C)CC3 [dextromethorphan, Dextromethorphan, reference compound]
- Ki without DPH/Ki with DPH (S1R (σ1R)): 9.0

SMILES: CN1CC[C@]23c4c5ccc(O)c4O[C@H]2[C@@H](O)C=C[C@H]3[C@H]1C5 [morphine, Morphine, reference compound]
- maximal efficacy, paw pressure (male Wistar rats [3]): ≥ 80%
- maximal effect, tail flick (male Wistar rats [4]): ≥ 95%
- maximal effect, carrageenan mechanical allodynia (male Wistar rats [5]): ≥ 80%
- maximal effect, MIA mechanical allodynia (male Wistar rats [6]): ≥ 95%
- maximal effect, SNI mechanical allodynia (male Wistar rats [7]): 82.2 ± 11.1%
- effect on [3H]-(+)-pentazocine specific binding in rat cortex and striatum (S1R): neither morphine nor oxycodone had a significant effect
- nausea-like global score ([16]; 0.5 mg/kg s.c.): ~12
- retches ([16]; 0.5 mg/kg s.c., 4 h period): 2.17 ± 0.60
- vomits ([16]; 0.5 mg/kg s.c., 4 h period): 1.17 ± 0.65

SMILES: COc1ccc2c3c1O[C@H]1C(=O)CC[C@@]4(O)[C@@H](C2)N(C)CC[C@]314 [oxycodone, reference compound]
- β-Arrestin lgτ (human MOR [2]): −0.28
- maximal efficacy, paw pressure (male Wistar rats [3]): ≥ 80%
- maximal effect, tail flick (male Wistar rats [4]): ≥ 95%
- maximal effect, carrageenan mechanical allodynia (male Wistar rats [5]): ≥ 80%
- maximal effect, MIA mechanical allodynia (male Wistar rats [6]): ≥ 95%
- maximal effect, SNI mechanical allodynia (male Wistar rats [7]): 74.9 ± 7.5%
- intestinal transit inhibition (male Wistar rats [9]; 2.5 mg/kg i.p.): no effect
- intestinal transit inhibition (male Wistar rats [9]; 5 mg/kg i.p.): 72%
- intestinal transit inhibition (male Wistar rats [9]; 10 mg/kg i.p.): 93%
- minute volume (MV) inhibition (male Wistar rats [10]; 1.25 mg/kg i.p.): did not significantly modify MV
- minute volume (MV) inhibition (male Wistar rats [10]; 5 mg/kg i.p.): 30%
- minute volume (MV) inhibition (male Wistar rats [10]; 10 mg/kg i.p.): 50%
